This is an account of results in ChEMBL document CHEMBL3804820, “2-hydroxyisoquinoline-1,3(2H,4H)-diones (HIDs) as human immunodeficiency virus type 1 integrase inhibitors: Influence of the alkylcarboxamide substitution of position 4” (Eur J Med Chem, 2016).

What is called CC50 is the concentration at which the toxic effect on the cells reaches its halfway point. One may read the pEC50 as the negative decadic logarithm of the EC50, by convention in mol/L. For orientation: inhibition means the relative decrease from the control value, in per cent. A word on the solubility: it is the dissolved amount per volume that the medium holds. Read a high solubility as a readily soluble substance.

SMILES strings stand for the structures. pEC50: −log10 of the molar value. ≈ marks a conversion by molar mass, not a printed value. Calls of active or inactive are those of the source. The rule behind the calls is not given here.

Data set [1] can be described thus: Cytotoxicity against human MT4 cells assessed as reduction in cell viability by MTT assay. The data set is classed as cell-based. The method, boiled down: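 MT-4 cell viability was measured by MTT reduction, run in parallel with the antiviral assay using 5-fold serial compound dilutions. CC50 is the concentration reducing viability by 50%.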
On the technique in general: Tetrazolium assays rely on reduction of a dye to a coloured formazan, in cell work by metabolically active cells.

For data set [2], the system named is Human immunodeficiency virus 1. Briefly: Antiviral activity against HIV1 3B infected in human MT4 cells assessed as reduction in virus-induced cytopathic effect by MTT assay. The conditions noted are these: Human immunodeficiency virus 1, 3B. It is filed as functional, organism-based. The method, boiled down: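 MT-4 cells infected with 100-300 CCID50 of HIV-1 IIIB, in the presence of 5-fold serial dilutions of compound. Cytopathic effect read by MTT reduction to formazan, measured spectrophotometrically. EC50 is the concentration giving 50% protection against virus-induced CPE.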

The subject of data set [3] is Human immunodeficiency virus 1. Put plainly: Antiviral activity against HIV1 3B infected in human MT4 cells at 50 to 100 times antiviral EC50 added 1 to 25 hrs post infection assessed as time required for loss of inhibition of viral replication measured at 30 hrs post infection by p24 ELISA method. It is filed as functional. (In general: An ELISA detects its analyte on a solid surface through an enzyme-linked reagent.)

For data set [4], the system named is Human immunodeficiency virus 1. Put plainly: Selectivity ratio of EC50 for raltegravir resistant HIV1 harboring integrase Q148H mutant infected in human MT4 cells to EC50 for wild type HIV1 3B infected in human MT4 cells. It is filed as functional. The method, boiled down: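 MT-4/MTT cytopathic-effect assay in human MT-4 lymphocytes. Cells were infected with 100–300 CCID50 of each virus stock in the presence of 5-fold serial drug dilutions. The HIV-1 IIIB wild-type stock was titrated on MT-4 cells. Viability was read spectrophotometrically as formazan from MTT reduction. EC50 is the concentration giving 50% protection against CPE for each strain. Fold-change is mutant-strain EC50 relative to wild-type EC50.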

For a further data set, the target named is T1, CYP1A2 (Homo sapiens, UniProt P05177).
T1 sequence (P05177 whole entry): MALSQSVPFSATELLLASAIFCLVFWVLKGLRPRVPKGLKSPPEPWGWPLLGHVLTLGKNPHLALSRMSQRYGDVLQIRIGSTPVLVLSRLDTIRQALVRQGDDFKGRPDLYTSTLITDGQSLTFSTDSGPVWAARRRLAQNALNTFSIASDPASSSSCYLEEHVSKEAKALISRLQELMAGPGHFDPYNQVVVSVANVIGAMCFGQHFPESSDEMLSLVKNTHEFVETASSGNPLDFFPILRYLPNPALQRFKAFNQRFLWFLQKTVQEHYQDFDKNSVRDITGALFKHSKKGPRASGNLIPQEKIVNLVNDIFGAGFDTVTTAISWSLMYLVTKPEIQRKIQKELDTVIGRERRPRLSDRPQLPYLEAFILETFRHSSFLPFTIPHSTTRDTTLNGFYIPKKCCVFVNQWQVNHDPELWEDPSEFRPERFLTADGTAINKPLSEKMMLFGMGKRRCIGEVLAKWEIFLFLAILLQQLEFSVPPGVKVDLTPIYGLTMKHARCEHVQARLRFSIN
Briefly: Inhibition of human recombinant CYP1A2 using CEC as substrate at 10 uM incubated for 30 mins by fluorimetry relative to control. It is filed as ADME. As to conditions: recombinant CYP1A2, probe CEC. In short, it runs like this: (§1)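 Recombinant CYP isoforms, each with its fluorogenic substrate: CYP1A2 and CYP2C19 with CEC, CYP2C9 and CYP2D6 with MFC, CYP3A4 with BFC. Read as percentage inhibition of control, standard contract assays.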

The next data set deals with CYP2C9 (Homo sapiens, UniProt P11712). Put plainly: Inhibition of human recombinant CYP2C9 using MFC as substrate at 10 uM incubated for 40 mins by fluorimetry relative to control. It is filed as ADME. The conditions noted are these: recombinant CYP2C9, probe MFC. The method, boiled down: as §1
Sequence of CYP2C9 (P11712 whole entry): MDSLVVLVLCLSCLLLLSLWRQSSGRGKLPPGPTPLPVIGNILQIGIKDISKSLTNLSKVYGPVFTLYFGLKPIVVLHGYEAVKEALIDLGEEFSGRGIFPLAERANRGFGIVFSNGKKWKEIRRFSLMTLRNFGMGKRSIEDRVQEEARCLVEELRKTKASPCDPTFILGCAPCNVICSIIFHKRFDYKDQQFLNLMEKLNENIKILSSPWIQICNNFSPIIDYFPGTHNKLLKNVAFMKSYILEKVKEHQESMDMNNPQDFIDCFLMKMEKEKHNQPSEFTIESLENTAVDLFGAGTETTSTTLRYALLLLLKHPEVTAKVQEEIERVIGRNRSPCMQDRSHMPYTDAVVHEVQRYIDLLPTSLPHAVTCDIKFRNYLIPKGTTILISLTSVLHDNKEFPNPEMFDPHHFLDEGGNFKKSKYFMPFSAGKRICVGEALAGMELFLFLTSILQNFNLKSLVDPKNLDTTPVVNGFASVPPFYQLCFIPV
The next data set addresses CYP3A4 (Homo sapiens, UniProt P08684). Put plainly: Inhibition of human recombinant CYP3A4 using BFC as substrate at 10 uM incubated for 30 mins by fluorimetry relative to control. The data set is classed as ADME. The conditions noted are these: recombinant CYP3A4, probe BFC. The method, boiled down:
as §1

Data set [5] deals with MDCK-II. Put plainly: Inhibition of human P-gp expressed in MDCK2-MDR1 cells assessed as reduction in calcien-AM efflux at 1 uM incubated for 20 mins by fluorimetry relative to control. The data set is classed as cell-based. In short, it runs like this: (§2)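 P-gp efflux inhibition in MDR1-MDCKII cells with calcein AM substrate, tested up to 100.0 µM. Read as percentage inhibition of control.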

In data set [6] the test system is MDCK-II. Briefly: Inhibition of human P-gp expressed in MDCK2-MDR1 cells assessed as reduction in calcien-AM efflux at 30 uM incubated for 20 mins by fluorimetry relative to control. It is filed as cell-based. In short, it runs like this: as §2
A short description of data set [7]: Cytotoxicity against human HepG2 cells assessed as reduction in cell number at 30 uM after 72 hrs by fluorescent image analysis relative to untreated control. As to conditions: read-out: INH. It is filed as cell-based. In short, it runs like this: (§3)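 Contract in vitro cytotoxicity panel covering cell number, intracellular free calcium, nuclear size, membrane permeability and mitochondrial membrane potential. Compounds tested at 1.0, 30.0 and 100.0 µM; values are percentage change versus untreated control, and IC50 where derived.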

The nature of data set [8]: Cytotoxicity against human HepG2 cells assessed as reduction in cell number at 100 uM after 72 hrs by fluorescent image analysis relative to untreated control. The data set is classed as cell-based. The conditions noted are these: read-out: INH. In short, it runs like this: as §3
Data set [9] has as its system HepG2. Put plainly: Cytotoxicity against human HepG2 cells assessed as increase in intracellular free calcium level at 1 uM after 72 hrs by fluorescent image analysis relative to untreated control. The conditions noted are these: hepg2, 72 h. It is filed as cell-based. The method, boiled down: as §3
A short description of data set [10]: Cytotoxicity against human HepG2 cells assessed as reduction in nuclear size at 1 uM after 72 hrs by fluorescent image analysis relative to untreated control. The conditions noted are these: read-out: INH. It is filed as cell-based. In short, it runs like this: as §3
Data set [11] has as its system HepG2. Put plainly: Cytotoxicity against human HepG2 cells assessed as increase in membrane permeability at 1 uM after 72 hrs by fluorescent image analysis relative to untreated control. The data set is classed as cell-based. As to conditions: hepg2, 72 h.
The test system of data set [12] is HepG2. Briefly: Cytotoxicity against human HepG2 cells assessed as increase in membrane permeability at 100 uM after 72 hrs by fluorescent image analysis relative to untreated control. The conditions noted are these: hepg2, 72 h. The data set is classed as cell-based.
A short description of data set [13]: Cytotoxicity against human HepG2 cells assessed as reduction in mitochondrial membrane potential at 30 uM after 72 hrs by fluorescent image analysis relative to untreated control. It is filed as cell-based. As to conditions: read-out: INH. The method, boiled down: as §3
The nature of data set [14]: Cytotoxicity against human HepG2 cells assessed as reduction in mitochondrial membrane potential at 100 uM after 72 hrs by fluorescent image analysis relative to untreated control. The data set is classed as cell-based. The conditions noted are these: read-out: INH. In short, it runs like this: as §3
Data set [15] can be described thus: Plasma protein binding in human at 10 uM incubated for 4 hrs by equilibrium dialysis method. It is filed as ADME, cell-free. The conditions noted are these: read-out: PPB. The method, boiled down: (§4)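 Human plasma protein binding, given as percent bound and percent recovery, in a standard contract assay.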
Data set [16] can be described thus: Plasma protein binding in human assessed as drug recovery at 10 uM incubated for 4 hrs by equilibrium dialysis method. The data set is classed as ADME, cell-free. The conditions noted are these: read-out: Drug recovery. In short, it runs like this: as §4
Data set [17] is described as follows: Aqueous solubility in PBS at pH 7.4. The data set is classed as physicochemical. In short, it runs like this:
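Aqueous solubility measured in PBS, pH 7.4, in a standard contract assay.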

In data set [18] the target is T2, hERG (KCNH2) (Homo sapiens, UniProt Q12809). Briefly: in vitro. As to conditions: CHO-K1 cells expressing human ERG.
T2 sequence (Q12809 whole entry): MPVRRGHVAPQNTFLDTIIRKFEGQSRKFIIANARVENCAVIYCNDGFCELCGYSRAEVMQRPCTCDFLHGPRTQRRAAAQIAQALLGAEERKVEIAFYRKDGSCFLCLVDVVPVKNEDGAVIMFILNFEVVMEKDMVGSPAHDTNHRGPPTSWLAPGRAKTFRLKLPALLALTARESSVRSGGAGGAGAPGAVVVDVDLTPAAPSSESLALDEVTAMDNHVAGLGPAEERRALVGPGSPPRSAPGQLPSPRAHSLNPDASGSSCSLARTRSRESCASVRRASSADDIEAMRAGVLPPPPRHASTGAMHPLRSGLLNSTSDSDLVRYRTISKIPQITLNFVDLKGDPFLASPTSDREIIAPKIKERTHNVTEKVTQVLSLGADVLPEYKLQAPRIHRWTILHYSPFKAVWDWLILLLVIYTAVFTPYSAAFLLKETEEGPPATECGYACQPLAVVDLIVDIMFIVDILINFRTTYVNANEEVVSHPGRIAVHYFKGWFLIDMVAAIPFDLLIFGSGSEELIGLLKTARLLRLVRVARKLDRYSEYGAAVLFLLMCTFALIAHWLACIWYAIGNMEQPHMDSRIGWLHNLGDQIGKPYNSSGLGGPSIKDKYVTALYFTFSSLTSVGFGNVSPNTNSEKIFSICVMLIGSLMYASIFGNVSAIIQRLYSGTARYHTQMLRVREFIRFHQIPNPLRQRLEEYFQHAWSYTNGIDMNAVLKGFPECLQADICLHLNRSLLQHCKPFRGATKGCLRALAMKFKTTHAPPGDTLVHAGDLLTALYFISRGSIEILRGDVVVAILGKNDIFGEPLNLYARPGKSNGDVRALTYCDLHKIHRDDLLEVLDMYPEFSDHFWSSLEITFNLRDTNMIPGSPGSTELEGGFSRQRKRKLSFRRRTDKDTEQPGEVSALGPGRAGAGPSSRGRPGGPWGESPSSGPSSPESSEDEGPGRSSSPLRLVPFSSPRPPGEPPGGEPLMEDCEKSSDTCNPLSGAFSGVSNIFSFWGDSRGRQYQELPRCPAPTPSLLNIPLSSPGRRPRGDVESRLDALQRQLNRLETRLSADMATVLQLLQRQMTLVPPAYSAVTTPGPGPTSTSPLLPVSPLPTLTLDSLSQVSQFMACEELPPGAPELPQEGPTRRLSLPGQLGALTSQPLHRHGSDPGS
The target of data set [19] is T2, hERG (KCNH2). Put plainly: in vitro. As to conditions: CHO-K1 cells expressing human ERG. The source holds these as a separate data set.
In data set [20] the target is T2, hERG (KCNH2). Briefly: in vitro. As to conditions: CHO-K1 cells expressing human ERG. The source holds these as a separate data set.

Sequence of CYP3A4 (P08684 whole entry): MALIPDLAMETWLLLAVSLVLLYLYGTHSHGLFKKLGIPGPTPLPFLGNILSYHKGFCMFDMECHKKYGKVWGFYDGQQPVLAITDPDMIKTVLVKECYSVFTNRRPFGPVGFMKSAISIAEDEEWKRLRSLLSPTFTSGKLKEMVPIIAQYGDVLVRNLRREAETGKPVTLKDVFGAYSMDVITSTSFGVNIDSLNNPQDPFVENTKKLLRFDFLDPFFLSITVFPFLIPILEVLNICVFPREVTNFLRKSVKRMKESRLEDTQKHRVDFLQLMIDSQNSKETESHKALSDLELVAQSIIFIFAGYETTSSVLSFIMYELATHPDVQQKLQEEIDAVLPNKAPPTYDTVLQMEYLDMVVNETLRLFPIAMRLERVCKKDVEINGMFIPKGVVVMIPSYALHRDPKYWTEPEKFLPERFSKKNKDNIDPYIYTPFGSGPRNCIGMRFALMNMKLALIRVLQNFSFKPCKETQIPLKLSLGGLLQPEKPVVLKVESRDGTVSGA

Consider `CCCCCCNC(=O)C1C(=O)N(O)C(=O)c2ccccc21` (stereo not drawn), for which the CC50 in [1] was determined as 57.7 µM. Besides, in data set [2], the pEC50 is 5.57. Besides, the outcome in data set [3] was Active. Moreover, the “Ratio EC50” value in data set [4] is 1. Also, the values for the inhibition at 0.5 h, 10 µM on CYP1A2 and at CYP3A4 were 12.7% and 42%, respectively. In addition, the inhibition at 40 min, 10 µM at CYP2C9 came out at 25.3%. Besides, the inhibition was -5.5% in the data set on MDCK-II [5] and 2% in the data set with MDCK-II [6]. For the same molecule, the cytotoxicity at 72 h, 30 µM in [7] is 4.9%; in data set [13], 5.1%. Besides, the cytotoxicity at 72 h, 100 µM in [8] worked out at 25.3%; in data set [14] it was 33.9%. The results for the Activity in the data set with HepG2 [9], in the data set on HepG2 [11] and in the data set on HepG2 [12] were -1.5%, 0.1% and 23.6%, respectively. Further, the cytotoxicity at 72 h, 1 µM in [10] was -7%. Besides, in data set [15], the fraction unbound at 4 h, 10 µM was determined as 0.001. The recovery at 4 h, 10 µM in data set [16] amounted to 93.2%. The same molecule gave a solubility in data set [17] of 160 µM (≈ 48.8 µg/mL). Also, the inhibition at 5 min, 0.1 µM at hERG (KCNH2) [18] is 5.8%. In addition, the inhibition at 5 min, 1 µM against hERG (KCNH2) [19] is 12.2%. For the same molecule, the inhibition at 5 min, 10 µM against hERG (KCNH2) [20] turned out to be 19.4%.
